Experimental data from ChEMBL document CHEMBL1134389, “Mapping and fitting the peripheral benzodiazepine receptor binding site by carboxamide derivatives. Comparison of different approaches to quantitative ligand-receptor interaction modeling” (J Med Chem, 2001).

target: Translocator protein (Rattus norvegicus, UniProt P16257); test: Test in vitro, for potential ability to displace [3H]1 from PBR in rat brain cortex; type: tissue-based
Summary of the method: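 Rat cortical membranes homogenized in ice-cold PBS (50 mM, pH 7.4) with 100 mM NaCl, spun at 1000g, then pellet washed three times at 50000g and resuspended in PBS. Assay stopped by GF/B filtration, counted by liquid scintillation. IC50 fitted from six displacer concentrations, triplicate.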

Chain of Translocator protein (P16257 whole entry, looked up): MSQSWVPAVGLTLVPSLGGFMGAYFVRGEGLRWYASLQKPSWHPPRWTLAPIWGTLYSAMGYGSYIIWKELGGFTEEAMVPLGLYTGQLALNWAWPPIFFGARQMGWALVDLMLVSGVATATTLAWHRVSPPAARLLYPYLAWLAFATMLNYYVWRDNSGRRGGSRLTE

Compound | IC50 [µM]
Cc1nc2ccccc2c(-c2ccccc2)c1C(=O)N(C)c1ccccc1 | > 10
CCCN(CCC)C(=O)c1ccccc1CN(CC)Cc1ccccc1 | 8.87
Cc1ccc(CN2Cc3nc4ccccc4c(-c4ccccc4)c3C2=O)cc1 | 0.41
CCCN(CCC)C(=O)c1c(C)nc2ccccc2c1-c1ccccc1 | > 10
CCN(CC)C(=O)c1cc(-c2ccccc2)c2ccccc2c1 | 0.005
CCN(Cc1ccccc1)Cc1ccccc1C(=O)N(CC)CC | 8.21
CCN(Cc1ccccc1)Cc1nc2ccccc2c(-c2ccccc2)c1C(=O)NCc1ccccc1 | 2.9
CCOC(=O)c1c(N(CC)Cc2ccccc2)nc2ccccc2c1-c1ccccc1 | 0.54
CCN(Cc1ccccc1)Cc1nc2ccccc2c(-c2ccccc2)c1C(=O)N(CC)CC | 0.373
CCN(Cc1ccccc1)Cc1cc(-c2ccccc2)c2ccccc2n1 | 3.4
O=C1c2c(nc3ccccc3c2-c2ccccc2)CN1Cc1ccc(Cl)cc1 | 0.21
CCN(Cc1ccccc1)Cc1nc2ccccc2c(-c2ccccc2)c1C(=O)N(C)c1ccccc1 | 1.32
CCN(CC)C(=O)c1c(C)nc2ccccc2c1-c1ccccc1 | > 10
CCN(CC)C(=O)c1cc(-c2ccccc2)c2ccccc2n1 | 0.027
CCCN(CCC)C(=O)c1c(CN(CC)Cc2ccccc2)nc2ccccc2c1-c1ccccc1 | 0.456
CCCNC(=O)c1c(CN(CC)Cc2ccccc2)nc2ccccc2c1-c1ccccc1 | 0.872
CCOC(=O)c1c(CN(CC)Cc2ccccc2)nc2ccccc2c1-c1ccccc1 | 0.7
CCOC(=O)c1c(Cl)nc2ccccc2c1-c1ccccc1 | 3.7
CCOC(=O)c1c(CN2CCc3ccccc3C2)nc2ccccc2c1-c1ccccc1 | 1.19
CCN(Cc1ccccc1)Cc1nc2ccccc2c(-c2ccccc2)c1C(=O)N(C)C | 0.229
CCN(Cc1ccccc1)Cc1ccccc1C(=O)N(C)c1ccccc1 | > 10
CCN(Cc1ccccc1)Cc1ccccc1C(=O)N(C)C | > 10
CCN(Cc1ccccc1)Cc1nc2ccccc2c(-c2ccccc2)c1C(=O)N(C)c1ccc(Cl)cc1 | 2.48
CCN(Cc1ccccc1)Cc1c(C(=O)N(CC)CC)nc2ccccc2c1-c1ccccc1 | 0.0041
